# Compounds with a hit are over-represented: about 2.2% of the library has one in this group of screens.
# HSP90 refold inh: inhibitors of HSP90 luciferase refolding in rabbit reticulocyte lysate; luciferase refolding luminescence, 3 h; inhibition, % at 5.6 µM; 290,000 compounds, 0.91% hits; AID 1789;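 active means inhibition above the screen-wide mean plus 3 SD, computed separately per campaign, cut at about 16% in these data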;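 further: inhibitors lower the luminescence because luciferase stays unfolded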
# FLuc stim CS: firefly luciferase counter-screen for stimulation assays | ATPlite luciferase biochemical, luminescence, 10 min; 0 = ATP-free wells, 1 = DMSO control | P08659 | activation factor at 10 µM | 200,000 tested, under 10 active | AID 1027;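 active means luciferase activation factor, scaled between plate controls, of at least 2 with compound at 10 µM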
# Target sequence (P08659 whole entry, looked up): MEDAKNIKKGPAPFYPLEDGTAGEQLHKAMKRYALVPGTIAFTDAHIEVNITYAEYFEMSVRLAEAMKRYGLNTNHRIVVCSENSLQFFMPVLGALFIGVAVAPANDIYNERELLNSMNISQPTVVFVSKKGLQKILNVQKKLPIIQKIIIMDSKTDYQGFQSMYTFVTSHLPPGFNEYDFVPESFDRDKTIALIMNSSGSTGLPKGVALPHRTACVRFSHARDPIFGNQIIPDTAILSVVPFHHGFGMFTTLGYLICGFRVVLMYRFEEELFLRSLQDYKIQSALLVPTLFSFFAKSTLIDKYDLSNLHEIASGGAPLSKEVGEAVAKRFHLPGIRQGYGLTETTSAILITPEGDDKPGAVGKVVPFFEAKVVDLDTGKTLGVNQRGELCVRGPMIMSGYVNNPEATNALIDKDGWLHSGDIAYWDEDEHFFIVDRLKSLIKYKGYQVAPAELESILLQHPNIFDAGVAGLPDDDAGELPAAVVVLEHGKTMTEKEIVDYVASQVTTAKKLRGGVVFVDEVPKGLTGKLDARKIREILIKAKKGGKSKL
#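 System: Luciferase/luciferin detection reagent, cell-free biochemical luciferase assay | Medium: PBS buffer for ATP | Dosing: Test compounds dosed from 2 mM stocks in 100% DMSO | Timing: 10 min at ambient temperature | Signal: Luminescence measurement of luciferase light output | Evaluation: Luciferase activation, seen as luminescence increase over controls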
# STAT3 inh-1: reduces IL-6 driven STAT3 reporter signal. AID 862. U3A cells, IL-6 STAT3-luciferase reporter, luminescence; host cell line lacks STAT1. 190,000 compounds, 0.89% hits. inhibition, % at 5.5 µM;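 active means inhibition above the mean inhibition across all screened compounds plus 3 SD, cut at about 44% in these data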
# FLuc inhib CS: inhibits firefly luciferase, flagging false hits in luciferase inhibition screens; P08659; ATPLite firefly luciferase biochemical luminescence, 10 min; inhibition, % at 10 µM; 200,000 compounds, 1.5% hits;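 active means inhibition above about 50% when tested at 10 µM, limit read from the data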
# PPC-1+TRAIL kill: compounds killing PPC-1 cancer cells with TRAIL present (potentiator screen, no TRAIL-free arm) | PPC-1 cells + TRAIL, ATPLite viability luminescence | cell killing (% activity), % at 4 µM or 5 µM | 220,000 compounds, 0.41% hits;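 active means cell killing above 50% in the first pass at 4 µM, then a duplicate retest at 5 µM averaging 50% or more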
# C8 TRAIL sens: caspase-8 TRAIL sensitization | inhibition (viability loss, TRAIL sensitization), % at 10 µM | NB7+C8 cells + TRAIL, ATPlite viability luminescence | AID 624354 | 360,000 compounds, 1% hits;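 active means compounds causing at least 50% loss of cell viability in the single-dose screen, relative to plate controls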
# STAT3 inh-2: confirmation of STAT3 signaling inhibitors | shares compounds with STAT3 inh-1 | U3A cells, IL-6 STAT3 luciferase reporter, luminescence; cell line lacks STAT1 | inhibition, % at 5.7 µM | 1,200 compounds, 45% hits | AID 1265;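 active means inhibition above the hit cutoff computed for the primary STAT3 screen, cut at about 44% in these data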
# NFkB inh 2: NF-kappaB inhibition in STAT3 inhibitor counter-screen; HEK293T NF-kB luciferase reporter, TNF-alpha induced; AID 1308; inhibition, % at 5.7 µM; shares compounds with STAT3 inh-1; 1,200 compounds, 36% hits;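 active means inhibition above the mean of solvent-only control wells plus 3 SD, cutoff set per campaign, cut at about 13% in these data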
# STAT1 inh STAT3c: counter-screen for STAT3 inhibitors: STAT1 inhibition. inhibition, % at 5.7 µM. 1,200 compounds, 27% hits. AID 1317. shares compounds with STAT3 inh-1. NIH 3T3 STAT1-luciferase reporter, IFN-gamma induced, luminescence;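 active means inhibition above the mean plus 3 SD of solvent-only control wells, limit set per screening run, cut at about 16% in these data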
# A number is an active result; 0 = inactive; - = no result shown.
SMILES,HSP90 refold inh,FLuc stim CS,STAT3 inh-1,FLuc inhib CS,PPC-1+TRAIL kill,C8 TRAIL sens,STAT3 inh-2,NFkB inh 2,STAT1 inh STAT3c
CC[n+]1ccccc1/C=C/c1ccc(N(C)C)cc1,0,0,68.3,0,0,0,60.3,0,0
CC(=O)c1ccc2noc(-c3ccc(C)cc3)c2c1,0,0,0,0,0,0,-,-,-
Cc1ccccc1C1CC(c2cccs2)Nc2nnnn21 (stereo unspecified),0,0,0,0,0,0,-,-,-
O=C(Nc1ccc(SC(F)(F)F)cc1)c1ccccn1,0,0,61.5,71.2,0,0,0,0,0
COc1ccc(CCNC(=O)c2c(O)c3c([nH]c2=O)CCCC3)cc1,0,0,0,0,0,0,-,-,-
O=C(CCCN1C(=O)S/C(=C\c2ccccc2)C1=O)NNC(=O)c1ccccc1O,0,0,63.7,0,0,0,56.5,35.3,0
O=C(NCc1ccc(F)cc1)C1CCC(=O)N1C1CCCCC1 (stereo unspecified),0,0,45,0,0,0,0,0,0
C=CCn1c(=O)c(C(=O)NC(C)c2ccccc2)c(O)c2ccccc21 (stereo unspecified),0,-,-,-,-,0,-,-,-
Cc1nc(N2CCN(S(=O)(=O)c3ccccc3C#N)CC2)c2c(-c3ccccc3)csc2n1,-,-,-,-,-,0,-,-,-
COc1cc(C(=O)NNC(=O)c2cc(C)[nH]n2)cc(OC)c1OC,0,0,0,0,0,0,-,-,-
c1ccc(-c2cc(CSc3nc4ccccc4[nH]3)on2)cc1,0,0,46,0,0,0,0,0,0
COc1ccc(Nc2nc(N3CCCCC3)c3ccccc3n2)cc1,0,0,47,0,0,0,49,0,27
O=[N+]([O-])c1cccc(NC2=NCCC2)c1,0,0,0,0,0,0,-,-,-
Cc1cccc(N(C(=O)C(F)(F)F)C(C(=O)NC2CCCCC2)c2cccs2)c1 (stereo unspecified),0,0,0,0,0,0,-,-,-
O=C(Nc1nc(-c2ccc(S(=O)(=O)N3CCCC3)cc2)cs1)c1cccs1,0,0,47,0,0,0,0,0,17
COC(=O)CNC(=O)CSc1nnc(C)c(=O)[nH]1,0,0,0,0,0,0,-,-,-
Cc1cc(C(=O)CSc2nnc(-c3cccs3)o2)c(C)n1-c1ccccc1,0,0,47,0,0,0,0,17,0
O=C(NC1CCCc2ccccc21)c1cccc(S(=O)(=O)N2CCOCC2)c1 (stereo unspecified),0,0,0,0,0,0,-,-,-
O=C(COC(=O)c1ccccc1Br)NCC1CCCO1 (stereo unspecified),-,-,-,-,-,0,-,-,-
Cn1c(CN2CCCCC2)nc2cc(NC(=O)c3cccc(Br)c3)ccc21,0,0,63,0,0,0,51,0,0
O=C(NCc1cccnc1)c1ccc(-c2cc3ccccc3oc2=O)cc1,0,0,45.5,0,0,0,0,0,0
O=C(CSC(=S)N1CCCC1)N1CCN(S(=O)(=O)c2cccc([N+](=O)[O-])c2)CC1,0,-,-,-,-,0,-,-,-
COc1cc(OC)cc(C(=O)Nc2nnc(NC(=S)Nc3ccccc3)s2)c1,0,0,60.7,0,0,0,58.9,0,0
O=C(CC(Nc1ccccc1Cl)C(=O)O)c1ccccc1 (stereo unspecified),0,0,62,0,0,0,0,0,0
O=C(CCl)Nc1cc(-c2ccccc2)nn1-c1ccccc1,0,0,47.7,0,0,0,0,0,0
SMILES,HSP90 refold inh,FLuc stim CS,STAT3 inh-1,FLuc inhib CS,PPC-1+TRAIL kill,C8 TRAIL sens,STAT3 inh-2,NFkB inh 2,STAT1 inh STAT3c
COC(=O)COc1ccc(S(=O)(=O)NCc2ccncc2)cc1,0,0,63.2,0,0,0,54.5,0,18.6
CCOc1ccc(NC(=O)N2CCN(c3nc4ccccc4s3)CC2)cc1,0,0,54.8,0,0,0,0,0,16.7
C=CCNc1nc2c(c(=O)n(C)c(=O)n2C)n1CCCCCC,0,0,54,0,0,0,64,15,30
CCCCCCCCN1C(=O)[C@H](CC(=O)NCc2ccc(OC)c(OC)c2)C[C@@]2(C(=O)OC)CC(C)(C)CC=C12,-,-,-,-,-,0,-,-,-
CC(=O)Nc1ccc(SCC(=O)c2cc(C)n(-c3ccccc3F)c2C)cc1,0,0,54,0,0,0,0,0,0
Cc1ccccc1NC(=O)Cc1nc(COC(=O)c2nccnc2N)cs1,-,-,-,-,-,0,-,-,-
CN(C)C(=O)C1C2NC(=S)N(c3ccccc3)C1(C)Oc1ccccc12 (stereo unspecified),0,0,0,0,0,0,-,-,-
CC(=O)CSc1nc2cc3c(cc2cc1C#N)OCCO3,0,0,77.7,0,0,67.2,0,0,0
Cc1nc2sc(-c3ccccc3)cc2c(=O)n1-n1cccc1,0,0,0,0,0,0,-,-,-
Cc1ccc(-c2csc(NC(=O)C3CCN(S(=O)(=O)c4cccs4)CC3)n2)cc1,0,0,79,0,0,0,84,33,17
COc1ccc(C(=O)N2CCC2(C)C(=O)NC(C)C)cc1 (stereo unspecified),-,-,-,-,-,0,-,-,-
COc1ccc(COC[B-](F)(F)F)cc1,-,-,-,-,-,0,-,-,-
Cc1ccc(C)c(OCc2nc(-c3cccnc3)no2)c1,0,0,0,0,0,0,-,-,-
CCOC(=O)c1sc(NC(=O)c2cc(-c3ccc(C)cc3)nc3ccccc23)c(C#N)c1C,0,0,0,0,0,0,-,-,-
O=C(Nc1ccc(S(=O)(=O)Nc2ccccc2)cc1)c1ccc(CN2CCOCC2)cc1,0,0,83.9,0,0,0,77.5,27.5,0
O=C(CN(C(=O)C1CSC(=O)C1)c1cccc(F)c1)NCc1ccc2c(c1)OCO2 (stereo unspecified),0,-,-,-,-,0,-,-,-
OC(c1ccccc1)c1nc(/C=C/c2ccccc2)cs1 (stereo unspecified),-,-,-,-,-,0,-,-,-
Nc1c(C(=O)CSc2nnc(Cc3ccccc3)o2)c(=O)[nH]c(=O)n1C1CC1,-,-,-,-,-,0,-,-,-
CC(=O)c1cccc(NC(=O)c2ccc3c(Cl)c4c(nc3c2)CCCC4)c1,0,0,0,0,0,0,-,-,-
O=C(Nc1nc(-c2ccc(S(=O)(=O)N3CCOCC3)cc2)cs1)c1ccccc1,0,0,50,0,0,0,44,18,24
O=C(OCC(=O)N1CCN(c2ccccc2)CC1)c1ccccc1NCCO,-,-,-,-,-,0,-,-,-
COc1ccc2nc(NC(=S)N(C)C)sc2c1,0,0,43.9,0,0,0,0,0,0
O=C(Nc1ccc(Oc2ccccc2)cc1)c1cnc2n(c1=O)CCS2,0,0,78,0,0,0,73,0,0
C1=C(CCNc2ncnc3c2[nH]c2ccccc23)CCCC1,0,0,82.8,0,0,0,78.5,41.1,31.9
O=C(CSc1nnc(-c2c[nH]c3ccccc23)o1)N1c2ccccc2CCc2ccccc21,0,0,49,0,0,0,0,0,0

# Screening data: PubChem BioAssay, several laboratories
